The values below come from ChEMBL document CHEMBL1156385, “Macharistol, a new cytotoxic cinnamylphenol from the stems of Machaerium aristulatum” (J Nat Prod, 2001).

≈ marks a conversion by molar mass, not a printed value. Calls of active or inactive are those of the source. The calls are words filed in the database; no cut-off is given here.

The test system of data set [1] is KB. Nature of the data set: Cytotoxicity against human KB cells. The format is functional, cell-based.
The subject of data set [2] is KB. In words: Growth inhibition of human KB cells implanted at intraperitoneal compartment of athymic NCr nu/nu mouse at 25 mg/kg, ip administered once daily after 3 to 6 days of fiber implantation measured on day 7 by hollow fiber assay. The conditions noted are these: read-out: GI. It counts as functional. The procedure, abridged:
(§1)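 Hollow fibers carrying KB (7.5 × 10⁵ cells/mL), Col-2 (10⁶ cells/mL) or hTERT-RPE1 (2.5 × 10⁶ cells/mL) cells were implanted i.p. and s.c. in female athymic NCr nu/nu mice. Compound was coprecipitated with PVP (MW 360 000) and dissolved in PBS. Doses of 6.25, 12.5 or 25 mg/kg were given i.p. once daily on days 3–6 after implantation. Fiber cell growth inhibition was measured.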

Data set [3] relates to KB. In words: Growth inhibition of human KB cells implanted at subcutaneous compartment of athymic NCr nu/nu mouse at 25 mg/kg, ip administered once daily after 3 to 6 days of fiber implantation measured on day 7 by hollow fiber assay. The format is functional. To be noted: sc, read-out: GI. The gist of the method:
as §1

The subject of data set [4] is Col2. In words: Growth inhibition of human Col2 cells implanted at intraperitoneal compartment of athymic NCr nu/nu mouse at 25 mg/kg, ip administered once daily after 3 to 6 days of fiber implantation measured on day 7 by hollow fiber assay. It counts as functional. The conditions noted are these: read-out: GI. The procedure, abridged:
as §1

Data set [5] concerns Col2. Nature of the data set: Growth inhibition of human Col2 cells implanted at subcutaneous compartment of athymic NCr nu/nu mouse at 25 mg/kg, ip administered once daily after 3 to 6 days of fiber implantation measured on day 7 by hollow fiber assay. The conditions noted are these: Col2, sc, read-out: GI. It counts as functional. The procedure, abridged:
as §1

Data set [6] is described as follows: Growth inhibition of human telomerase […] RPE1 cells implanted at intraperitoneal compartment of athymic NCr nu/nu mouse at 25 mg/kg, ip administered once daily after 3 to 6 days of fiber implantation measured on day 7 by hollow fiber assay. The format is functional, TERT-RPE1. To be noted: RPE-1, ip, read-out: GI. The procedure, abridged: as §1
Data set [7] can be described thus: Growth inhibition of human telomerase […] RPE1 cells implanted at subcutaneous compartment of athymic NCr nu/nu mouse at 25 mg/kg, ip administered once daily after 3 to 6 days of fiber implantation measured on day 7 by hollow fiber assay. It counts as functional, TERT-RPE1. To be noted: RPE-1, sc, read-out: GI. The gist of the method:
as §1

In data set [8] the test system is Mus musculus. In words: Toxicity in athymic NCr nu/nu mouse implanted with human KB cells at intraperitoneal compartment assessed as body weight loss at 25 mg/kg, ip administered once daily after 3 to 6 days of fiber implantation measured on day 7 by hollow fiber assay. On the set-up: dose 25 mg/kg, route intraperitoneal. The format is organism-based. The conditions noted are these: in vivo. The procedure, abridged:
(§2)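 Female athymic NCr nu/nu mice carried i.p. and s.c. hollow fibers with KB, Col-2 or hTERT-RPE1 cells. They received the PVP-coprecipitated compound in PBS at 6.25, 12.5 or 25 mg/kg i.p. once daily on days 3–6 after implantation. Toxicity was followed as body weight, recorded daily.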

For data set [9], the system named is Mus musculus. Nature of the data set: Toxicity in athymic NCr nu/nu mouse implanted with human telomerase […] RPE1 cells at subcutaneous compartment assessed as body weight loss at 25 mg/kg, ip administered once daily after 3 to 6 days of fiber implantation measured on day 7 by hollow fiber assay. It counts as organism-based. On the set-up: dose 25 mg/kg. To be noted: in vivo, sc. The procedure, abridged:
as §2

The test system of data set [10] is Mus musculus. Nature of the data set: Toxicity in athymic NCr nu/nu mouse implanted with human Col2 cells at subcutaneous compartment assessed as body weight loss at 25 mg/kg, ip administered once daily after 3 to 6 days of fiber implantation measured on day 7 by hollow fiber assay. Also on record: dose 25 mg/kg. It counts as organism-based. To be noted: in vivo, sc. The procedure, abridged: as §2

The test system of data set [11] is Mus musculus. In words: Toxicity in athymic NCr nu/nu mouse implanted with human KB cells at subcutaneous compartment assessed as body weight loss at 25 mg/kg, ip administered once daily after 3 to 6 days of fiber implantation measured on day 7 by hollow fiber assay. The format is organism-based. Also on record: dose 25 mg/kg. To be noted: in vivo, sc. The procedure, abridged: as §2

Data set [12] relates to Mus musculus. In words: Toxicity in athymic NCr nu/nu mouse implanted with human telomerase […] RPE1 cells at intraperitoneal compartment assessed as body weight loss at 25 mg/kg, ip administered once daily after 3 to 6 days of fiber implantation measured on day 7 by hollow fiber assay. It counts as organism-based. Also on record: dose 25 mg/kg, route intraperitoneal. The conditions noted are these: in vivo. The procedure, abridged:
as §2

The subject of data set [13] is Mus musculus. Nature of the data set: Toxicity in athymic NCr nu/nu mouse implanted with human Col2 cells at intraperitoneal compartment assessed as body weight loss at 25 mg/kg, ip administered once daily after 3 to 6 days of fiber implantation measured on day 7 by hollow fiber assay. It counts as organism-based. On the set-up: dose 25 mg/kg, route intraperitoneal. The conditions noted are these: in vivo. The gist of the method:
as §2

The test system of data set [14] is Col2. Nature of the data set: Cytotoxicity against human Col2 cells. It counts as functional, cell-based.
The subject of another data set is LNCaP. In words: Cytotoxicity against human LNCAP cells. It counts as functional, cell-based.

What is called EC50 is the concentration giving half of the maximal effect. A lower EC50 goes with higher potency in that assay. In the data set on KB [1], `COc1ccc2c(c1)O[C@@H]1c3ccc(O)cc3OC[C@H]21` yielded an EC50 of 2.4 µg/mL (≈ 8.88 µM).
For `COc1ccc(-c2coc3cc(O)ccc3c2=O)cc1`, the outcome in the data set on KB [1] was inactive.
Turning to `Oc1ccc2c(c1)OC[C@@H]1c3cc4c(cc3O[C@H]21)OCO4`, the outcome in the data set with KB [1] was inactive.
Regarding `COc1c(O)cc(C/C=C/c2ccccc2)c(OC)c1O` [MACHARISTOL], the inhibition in vivo at 25 mg/kg in the data set on KB [2] was 23%; in the data set with KB [3] it was 0%; with Col2 [4], 35%; with Col2 [5] it was 35%; in data set [6], 31%; in data set [7], 45%. The Activity result in the data set with Mus musculus [8], in the data set with Mus musculus [9], with Mus musculus [10], in the data set with Mus musculus [11], in the data set on Mus musculus [12] and in the data set with Mus musculus [13] was “Non-toxic” in each case. Moreover, the EC50 worked out at 1.7 µg/mL (≈ 5.94 µM) with KB [1], 3 µg/mL (≈ 10.5 µM) with Col2 [14] and 2.4 µg/mL (≈ 8.38 µM) with LNCaP.
